Reference: ChEMBL document CHEMBL2177043, “HIV-1 X4 activities of polycationic "viologen" based dendrimers by interaction with the chemokine receptor CXCR4: study of structure-activity relationship” (J Med Chem, 2012)
Active and inactive are the calls of the source. The calls are words filed in the database; no cut-off is given here.

Legend:
[1] = test system: Human immunodeficiency virus 1; test: Antiviral activity against X4 HIV1 NL4.3 infected in human PBMC assessed as inhibition of viral replication pre-incubated for 30 mins measured 5 days post infection by MTT assay; format: functional, organism-based; conditions: Human immunodeficiency virus 1, NL4.3
Summary of the method: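 Human PBMC infected with HIV-1 NL4.3. IC₅₀ is the concentration inhibiting viral replication by 50%, averaged over two independent experiments. Cytotoxicity (CC₅₀, 50% loss of PBMC viability) evaluated in the same assay.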

[2] = molecular target: T1, C-X-C chemokine receptor type 4 (Homo sapiens, UniProt P61073); test: Agonist activity against CXCR4 expressed in U87.CD.CXCR4 cells assessed as stimulation of calcium signaling incubated for 10 mins by FLIPR; format: functional, cell-based
Summary of the method: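 U87.CD4 cells stably carrying CXCR4 or CCR5, trypsinized and seeded at 2 × 10⁴ cells/well on 0.2% gelatin the day before. Loaded with Fluo-3 AM (4 μM, 45 min, 37 °C), washed, then exposed to test agents alone at varied concentrations in assay buffer for 10 min at 37 °C. Cytosolic Ca²⁺ rise monitored over time by FLIPR to detect any agonist-triggered signal.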

[3] = Cytotoxicity against human PBMC cells by MTT assay; format: cell-based
[4] = molecular target: T1, C-X-C chemokine receptor type 4; test: Inhibition of anti-CXCR4 mAbs clone 12G5 binding to CXCR4 in human SUPT1 cells incubated for 30 mins by FACS
[5] = Cytotoxicity against human MT4 cells by MTT assay; format: cell-based
[6] = molecular target: T2, C-C chemokine receptor type 5 (Homo sapiens, UniProt P51681); test: Antagonist activity against CCR5 expressed in U87.CD4.CCR5 cells assessed as inhibition of CCL3L1-induced calcium signaling incubated for 10 mins by FLIPR
[7] = molecular target: T1, C-X-C chemokine receptor type 4; test: Antagonist activity against CXCR4 expressed in U87.CD.CXCR4 cells assessed as inhibition of CXCL12-induced calcium signaling incubated for 10 mins by FLIPR; format: functional, cell-based
Summary of the method: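 U87.CD4.CXCR4 cells seeded at 2 × 10⁴/well on 0.2% gelatin the day before, loaded with 4 μM Fluo-3 AM for 45 min at 37 °C, washed, then preincubated with compounds at varied concentrations in assay buffer for 10 min at 37 °C. Challenged with 25 ng/mL CXCL12; Ca²⁺ flux followed over time by FLIPR.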

[8] = molecular target: T1, C-X-C chemokine receptor type 4; test: Inhibition of anti-CXCR4 mAbs clone 1D9 binding to CXCR4 in human SUPT1 cells incubated for 30 mins by FACS
[9] = molecular target: T2, C-C chemokine receptor type 5; test: Antagonist activity against CCR5 expressed in U87.CD4.CCR5 cells assessed as inhibition of CCL3L1-induced calcium signaling incubated for 10 mins by FLIPR; format: functional, cell-based
Summary of the method: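 U87.CD4.CCR5 cells seeded at 2 × 10⁴/well on 0.2% gelatin the day before, loaded with 4 μM Fluo-3 AM for 45 min at 37 °C, washed, then preincubated with compounds at varied concentrations in assay buffer for 10 min at 37 °C. Stimulated with 10 ng/mL LD78β (CCL3L1); Ca²⁺ flux recorded by FLIPR.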

[10] = molecular target: T1, C-X-C chemokine receptor type 4; test: Inhibition of anti-CXCR4 mAbs clone 173 binding to CXCR4 in human SUPT1 cells incubated for 30 mins by FACS
[11] = test system: Human immunodeficiency virus 1; test: Antiviral activity against X4 HIV1 NL4.3 infected in human MT4 cells assessed as inhibition of viral replication pre-incubated for 30 mins […]; format: functional, organism-based; conditions: Human immunodeficiency virus 1, NL4.3, MT4
[12] = molecular target: T2, C-C chemokine receptor type 5; test: Agonist activity against CCR5 expressed in U87.CD4.CCR5 cells assessed as stimulation of calcium signaling incubated for 10 mins by FLIPR
[13] = molecular target: T1, C-X-C chemokine receptor type 4; test: Inhibition of CXCL-12'AF647 binding to CXCR4 in human SUPT1 cells incubated for 15 mins by FACS; format: cell-based
Summary of the method: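 SupT1 cells (high CXCR4) washed, then incubated 15 min at room temperature with compounds at varied concentrations in HBSS containing 20 mM HEPES and 0.2% BSA, pH 7.4. CXCL12-AF647 added at 25 ng/mL final for 30 min at room temperature. Cells washed, fixed in 1% paraformaldehyde, and read by flow cytometry on FL4.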

T2 sequence (P51681 whole entry, looked up): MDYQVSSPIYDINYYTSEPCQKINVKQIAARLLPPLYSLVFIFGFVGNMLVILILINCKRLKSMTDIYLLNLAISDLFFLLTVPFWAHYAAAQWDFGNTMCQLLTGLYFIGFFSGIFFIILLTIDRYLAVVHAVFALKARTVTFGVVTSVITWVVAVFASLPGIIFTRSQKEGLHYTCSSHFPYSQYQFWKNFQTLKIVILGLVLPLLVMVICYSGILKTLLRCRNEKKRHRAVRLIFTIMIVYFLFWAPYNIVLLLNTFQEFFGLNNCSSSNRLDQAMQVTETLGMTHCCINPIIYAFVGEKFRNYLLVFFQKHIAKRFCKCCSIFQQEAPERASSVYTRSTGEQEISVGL
T1 sequence (P61073 whole entry): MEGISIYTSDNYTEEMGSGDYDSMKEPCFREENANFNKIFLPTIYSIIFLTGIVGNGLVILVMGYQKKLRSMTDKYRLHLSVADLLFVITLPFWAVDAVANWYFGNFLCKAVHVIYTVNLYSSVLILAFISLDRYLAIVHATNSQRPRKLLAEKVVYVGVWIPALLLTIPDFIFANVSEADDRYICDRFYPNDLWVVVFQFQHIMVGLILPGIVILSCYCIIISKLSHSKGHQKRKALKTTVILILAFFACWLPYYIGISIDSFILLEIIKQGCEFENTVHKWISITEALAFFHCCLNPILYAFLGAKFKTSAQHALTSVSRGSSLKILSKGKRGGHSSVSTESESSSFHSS

## CC[n+]1ccc(-c2cc[n+](Cc3cc(C[n+]4ccc(-c5cc[n+](CC)cc5)cc4)cc(C[n+]4ccc(-c5cc[n+](Cc6cc(C[n+]7ccc(-c8cc[n+](Cc9cc(C[n+]%10ccc(-c%11cc[n+](CC)cc%11)cc%10)cc(C[n+]%10ccc(-c%11cc[n+](CC)cc%11)cc%10)c9)cc8)cc7)cc(C[n+]7ccc(-c8cc[n+](Cc9cc(C[n+]%10ccc(-c%11cc[n+](CC)cc%11)cc%10)cc(C[n+]%10ccc(-c%11cc[n+](CC)cc%11)cc%10)c9)cc8)cc7)c6)cc5)cc4)c3)cc2)cc1.F[P-](F)(F)(F)(F)F.F[P-](F)(F)(F)(F)F.F[P-](F)(F)(F)(F)F.F[P-](F)(F)(F)(F)F.F[P-](F)(F)(F)(F)F.F[P-](F)(F)(F)(F)F.F[P-](F)(F)(F)(F)F.F[P-](F)(F)(F)(F)F.F[P-](F)(F)(F)(F)F.F[P-](F)(F)(F)(F)F.F[P-](F)(F)(F)(F)F.F[P-](F)(F)(F)(F)F.F[P-](F)(F)(F)(F)F.F[P-](F)(F)(F)(F)F.F[P-](F)(F)(F)(F)F.F[P-](F)(F)(F)(F)F.F[P-](F)(F)(F)(F)F.F[P-](F)(F)(F)(F)F
[1]
  IC50: 0.34 µg/mL
[2]
  Activity: inactive
[3]
  CC50: 20 µg/mL
[4]
  IC50: 260 nM
  inhibition: Dose-dependent effect
[5]
  CC50: 11 µg/mL
[6]
  inhibition: Dose-dependent effect
[7]
  IC50: 294 nM
  inhibition: Dose-dependent effect
[8]
  IC50: 464 nM
  inhibition: Dose-dependent effect
[9]
  IC50: 4860 nM
[10]
  IC50: 378 nM
  inhibition: Dose-dependent effect
[11]
  IC50: 0.8 µg/mL
[12]
  Activity: inactive
[13]
  IC50: 309 nM

## Cc1cn(CCC[n+]2ccc(-c3cc[n+](Cc4cc(C[n+]5ccc(-c6cc[n+](CCCn7cc(C)c(=O)[nH]c7=O)cc6)cc5)cc(C[n+]5ccc(-c6cc[n+](Cc7cc(C[n+]8ccc(-c9cc[n+](Cc%10cc(C[n+]%11ccc(-c%12cc[n+](CCCn%13cc(C)c(=O)[nH]c%13=O)cc%12)cc%11)cc(C[n+]%11ccc(-c%12cc[n+](CCCn%13cc(C)c(=O)[nH]c%13=O)cc%12)cc%11)c%10)cc9)cc8)cc(C[n+]8ccc(-c9cc[n+](Cc%10cc(C[n+]%11ccc(-c%12cc[n+](Cc%13cc(C[n+]%14ccc(-c%15cc[n+](Cc%16cc(C[n+]%17ccc(-c%18cc[n+](CCCn%19cc(C)c(=O)[nH]c%19=O)cc%18)cc%17)cc(C[n+]%17ccc(-c%18cc[n+](CCCn%19cc(C)c(=O)[nH]c%19=O)cc%18)cc%17)c%16)cc%15)cc%14)cc(C[n+]%14ccc(-c%15cc[n+](Cc%16cc(C[n+]%17ccc(-c%18cc[n+](CCCn%19cc(C)c(=O)[nH]c%19=O)cc%18)cc%17)cc(C[n+]%17ccc(-c%18cc[n+](CCCn%19cc(C)c(=O)[nH]c%19=O)cc%18)cc%17)c%16)cc%15)cc%14)c%13)cc%12)cc%11)cc(C[n+]%11ccc(-c%12cc[n+](Cc%13cc(C[n+]%14ccc(-c%15cc[n+](Cc%16cc(C[n+]%17ccc(-c%18cc[n+](CCCn%19cc(C)c(=O)[nH]c%19=O)cc%18)cc%17)cc(C[n+]%17ccc(-c%18cc[n+](CCCn%19cc(C)c(=O)[nH]c%19=O)cc%18)cc%17)c%16)cc%15)cc%14)cc(C[n+]%14ccc(-c%15cc[n+](Cc%16cc(C[n+]%17ccc(-c%18cc[n+](CCCn%19cc(C)c(=O)[nH]c%19=O)cc%18)cc%17)cc(C[n+]%17ccc(-c%18cc[n+](CCCn%19cc(C)c(=O)[nH]c%19=O)cc%18)cc%17)c%16)cc%15)cc%14)c%13)cc%12)cc%11)c%10)cc9)cc8)c7)cc6)cc5)c4)cc3)cc2)c(=O)[nH]c1=O.F[P-](F)(F)(F)(F)F.F[P-](F)(F)(F)(F)F.F[P-](F)(F)(F)(F)F.F[P-](F)(F)(F)(F)F.F[P-](F)(F)(F)(F)F.F[P-](F)(F)(F)(F)F.F[P-](F)(F)(F)(F)F.F[P-](F)(F)(F)(F)F.F[P-](F)(F)(F)(F)F.F[P-](F)(F)(F)(F)F.F[P-](F)(F)(F)(F)F.F[P-](F)(F)(F)(F)F.F[P-](F)(F)(F)(F)F.F[P-](F)(F)(F)(F)F.F[P-](F)(F)(F)(F)F.F[P-](F)(F)(F)(F)F.F[P-](F)(F)(F)(F)F.F[P-](F)(F)(F)(F)F.F[P-](F)(F)(F)(F)F.F[P-](F)(F)(F)(F)F.F[P-](F)(F)(F)(F)F.F[P-](F)(F)(F)(F)F.F[P-](F)(F)(F)(F)F.F[P-](F)(F)(F)(F)F.F[P-](F)(F)(F)(F)F.F[P-](F)(F)(F)(F)F.F[P-](F)(F)(F)(F)F.F[P-](F)(F)(F)(F)F.F[P-](F)(F)(F)(F)F.F[P-](F)(F)(F)(F)F.F[P-](F)(F)(F)(F)F.F[P-](F)(F)(F)(F)F.F[P-](F)(F)(F)(F)F.F[P-](F)(F)(F)(F)F.F[P-](F)(F)(F)(F)F.F[P-](F)(F)(F)(F)F.F[P-](F)(F)(F)(F)F.F[P-](F)(F)(F)(F)F.F[P-](F)(F)(F)(F)F.F[P-](F)(F)(F)(F)F.F[P-](F)(F)(F)(F)F.F[P-](F)(F)(F)(F)F
[1]
  IC50: 2.32 µg/mL
[2]
  Activity: inactive
[3]
  CC50: 20 µg/mL
[4]
  IC50: 178 nM
  inhibition: Dose-dependent effect
[5]
  CC50: 9 µg/mL
[6]
  inhibition: Dose-dependent effect
[7]
  IC50: 38.3 nM
  inhibition: Dose-dependent effect
[8]
  IC50: 233 nM
  inhibition: Dose-dependent effect
[9]
  IC50: 1750 nM
[10]
  IC50: 191 nM
  inhibition: Dose-dependent effect
[11]
  IC50: 1.5 µg/mL
[12]
  Activity: inactive
[13]
  IC50: 124 nM
